Measured values as given in ChEMBL document CHEMBL4270576, “Discovery of a benzenesulfonamide-based dual inhibitor of microsomal prostaglandin E2 synthase-1 and 5-lipoxygenase that favorably modulates lipid mediator biosynthesis in inflammation” (Eur J Med Chem, 2018).

Experiments:
[1] = molecular target: T1, Polyunsaturated fatty acid 5-lipoxygenase (Homo sapiens) (UniProt P09917); test: Inhibition of 5-LO in human M1 macrophages derived from LPS/IFNgamma-polarized human monocyte derived macrophages assessed as effect on 5-HEPE level at 3 uM preincubated for 15 mins followed by Escherichia coli (O6:K2:H1) challenge for 90 mins by LC-MS/MS analysis; parameters: scale not given: the % may be the effect or the level left
T1 sequence (whole entry): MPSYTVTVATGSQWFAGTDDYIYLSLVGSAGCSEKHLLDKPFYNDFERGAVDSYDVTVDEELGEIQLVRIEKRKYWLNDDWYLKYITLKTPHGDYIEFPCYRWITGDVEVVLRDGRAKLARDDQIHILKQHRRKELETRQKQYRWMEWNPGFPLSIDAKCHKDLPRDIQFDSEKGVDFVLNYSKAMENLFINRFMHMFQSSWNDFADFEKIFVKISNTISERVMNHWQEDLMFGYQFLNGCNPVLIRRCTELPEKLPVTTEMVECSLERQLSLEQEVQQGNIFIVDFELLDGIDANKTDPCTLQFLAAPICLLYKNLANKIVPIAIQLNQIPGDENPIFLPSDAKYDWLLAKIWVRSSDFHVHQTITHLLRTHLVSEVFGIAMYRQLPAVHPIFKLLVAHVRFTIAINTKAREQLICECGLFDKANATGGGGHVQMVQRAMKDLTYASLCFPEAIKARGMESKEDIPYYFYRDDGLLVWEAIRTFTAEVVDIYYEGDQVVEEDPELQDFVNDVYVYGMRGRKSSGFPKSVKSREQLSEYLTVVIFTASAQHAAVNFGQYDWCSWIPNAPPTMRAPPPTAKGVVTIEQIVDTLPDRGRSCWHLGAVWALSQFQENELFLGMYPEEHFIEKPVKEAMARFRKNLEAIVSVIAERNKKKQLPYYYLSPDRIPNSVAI
How it was run: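 Monocytes differentiated 6 days with GM-CSF (20 ng/ml) in RPMI/10% FCS, then polarized 48 h with LPS 100 ng/ml plus IFN-γ 20 ng/ml (M1). Cells (2 × 10^6) in PBS with 1 mM CaCl2 pre-incubated 15 min at 37 °C with 3 µM compound or 0.1% DMSO, then E. coli O6:K2:H1 (1:50) for 90 min. Methanol with deuterated standards added; SPE; UPLC-MS/MS; expressed as % of vehicle.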

[2] = molecular target: T2, Polyunsaturated fatty acid lipoxygenase ALOX12 (Homo sapiens) (UniProt P18054); test: Modulation of 12-LO-mediated 12-HEPE level in human M2 macrophages derived from IL4-polarized human monocyte derived macrophages at 3 uM preincubated for 15 mins followed by Escherichia coli (O6:K2:H1) challenge for 90 mins by LC-MS/MS analysis
T2 sequence (whole entry): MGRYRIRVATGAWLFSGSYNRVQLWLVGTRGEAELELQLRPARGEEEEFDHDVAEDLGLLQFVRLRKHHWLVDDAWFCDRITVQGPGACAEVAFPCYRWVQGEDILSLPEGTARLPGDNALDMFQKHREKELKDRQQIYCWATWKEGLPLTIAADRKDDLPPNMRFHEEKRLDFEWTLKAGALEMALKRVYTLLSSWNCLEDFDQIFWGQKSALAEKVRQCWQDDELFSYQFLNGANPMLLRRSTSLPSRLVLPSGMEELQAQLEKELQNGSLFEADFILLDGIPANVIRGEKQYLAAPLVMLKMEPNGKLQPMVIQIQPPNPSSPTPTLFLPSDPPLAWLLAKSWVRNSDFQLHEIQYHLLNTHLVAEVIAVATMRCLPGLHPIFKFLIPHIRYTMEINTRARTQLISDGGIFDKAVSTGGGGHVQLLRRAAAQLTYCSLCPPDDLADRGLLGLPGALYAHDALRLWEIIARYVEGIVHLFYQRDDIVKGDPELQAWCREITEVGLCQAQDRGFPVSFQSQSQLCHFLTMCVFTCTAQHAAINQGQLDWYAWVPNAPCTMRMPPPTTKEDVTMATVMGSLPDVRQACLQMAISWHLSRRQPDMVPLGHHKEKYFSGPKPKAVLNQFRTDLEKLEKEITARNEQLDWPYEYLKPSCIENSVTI
How it was run: (§1)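 Monocytes differentiated 6 days with M-CSF (20 ng/ml), then polarized 48 h with IL-4 20 ng/ml (M2). Cells (2 × 10^6) in PBS/1 mM CaCl2 pre-incubated 15 min at 37 °C with 3 µM compound or 0.1% DMSO, then challenged with E. coli O6:K2:H1 (1:50) for 90 min. Lipid mediators extracted by SPE with deuterated internal standards and quantified by UPLC-MS/MS as % of vehicle.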

Cyclooxygenase = Cyclooxygenase (Homo sapiens, UniProt P35354+P23219); test: Modulation of COX1/2-mediated 11-HETE level in human M2 macrophages derived from IL4-polarized human monocyte derived macrophages at 3 uM preincubated for 15 mins followed by Escherichia coli (O6:K2:H1) challenge for 90 mins by LC-MS/MS analysis; assay type: ADME; details: 1.5 h; how it was run: as §1
Homo sapiens = species: Homo sapiens; test: Modulation of LO-mediated PD1 level in human M2 macrophages derived from IL4-polarized human monocyte derived macrophages at 3 uM preincubated for 15 mins followed by Escherichia coli (O6:K2:H1) challenge for 90 mins by LC-MS/MS analysis; how it was run: as §1
Macrophage cell line [3] = test: Modulation of 18-HEPE level in human M2 macrophages derived from IL4-polarized human monocyte derived macrophages at 3 uM preincubated for 15 mins followed by Escherichia coli (O6:K2:H1) challenge for 90 mins by LC-MS/MS analysis; assay type: functional; how it was run: as §1
Macrophage cell line [4] = test: Modulation of 13-HDHA level in human M2 macrophages derived from IL4-polarized human monocyte derived macrophages at 3 uM preincubated for 15 mins followed by Escherichia coli (O6:K2:H1) challenge for 90 mins by LC-MS/MS analysis; assay type: functional; how it was run: as §1

- Activity [1]: 23%
- Activity [2]: 140%
- Activity (Cyclooxygenase): 106%
- Activity (Homo sapiens): 110%
SMILES: O=C(O)c1ccc(N(Cc2cccc(OCc3ccccc3)c2)S(=O)(=O)c2ccc(-c3ccccc3)cc2)cc1
- Activity (Macrophage cell line [3]): 86%
- Activity (Macrophage cell line [4]): 127%
